According to ChEMBL document CHEMBL1141169, “Discovery of 5-arylsulfonamido-3-(pyrrolidin-2-ylmethyl)-1H-indole derivatives as potent, selective 5-HT6 receptor agonists and antagonists” (J Med Chem, 2005):

Assays:
[1] = molecular target: T1, 5-hydroxytryptamine receptor 6 (Homo sapiens, UniProt P50406); conditions: HeLa
[2] = molecular target: D(2) dopamine receptor (Homo sapiens, UniProt P14416); assay: Inhibition of [3H]spiperone binding to human dopamine receptor D2 expressed in CHO-K1 cells; type: cell-based
Summary of the method: (§1)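 Radioligands: 5-HT1A, 8-hydroxy-[3H]-DPAT; 5-HT2C, [3H]-5-HT; 5-HT2A, [125I]DOI; D2, D3 and D4, [3H]spiperone. Ki determined in triplicate, or n = 1 where footnoted.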

[3] = molecular target: D(3) dopamine receptor (Homo sapiens, UniProt P35462); assay: Inhibition of [3H]spiperone binding to human dopamine receptor D3 expressed in CHO-K1 cells; type: cell-based
Summary of the method: as §1

[4] = molecular target: T2, D(4) dopamine receptor (Homo sapiens, UniProt P21917); assay: Inhibition of [3H]spiperone binding to human dopamine receptor D4 expressed in CHO-K1 cells; type: cell-based
T2 sequence (P21917 whole entry): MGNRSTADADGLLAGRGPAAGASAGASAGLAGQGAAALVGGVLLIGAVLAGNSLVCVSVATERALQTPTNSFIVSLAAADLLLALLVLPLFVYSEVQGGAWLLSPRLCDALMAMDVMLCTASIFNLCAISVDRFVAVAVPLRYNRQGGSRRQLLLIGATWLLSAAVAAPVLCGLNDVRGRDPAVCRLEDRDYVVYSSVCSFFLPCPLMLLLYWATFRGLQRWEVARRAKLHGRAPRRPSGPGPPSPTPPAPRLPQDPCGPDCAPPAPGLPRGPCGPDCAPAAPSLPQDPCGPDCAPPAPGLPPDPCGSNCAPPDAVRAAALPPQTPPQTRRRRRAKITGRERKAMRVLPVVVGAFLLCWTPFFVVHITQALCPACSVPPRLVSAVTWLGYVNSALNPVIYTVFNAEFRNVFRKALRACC
Summary of the method: as §1

[5] = molecular target: 5-hydroxytryptamine receptor 7 (Homo sapiens, UniProt P34969); assay: Inhibition of [3H]-LSD binding to 5-hydroxytryptamine 7 receptor expressed in CHO cells; type: cell-based
Summary of the method: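 Displacement of [3H]-LSD from human 5-HT7 receptor clone stably expressed in CHO cells. Ki in triplicate, or n = 1 where footnoted.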

[6] = molecular target: T3, 5-hydroxytryptamine receptor 1A (Homo sapiens, UniProt P08908); assay: Inhibition of [3H]8-OH-DPAT binding to human 5-hydroxytryptamine 1A receptor expressed in CHO cells; type: cell-based
T3 sequence (P08908 whole entry): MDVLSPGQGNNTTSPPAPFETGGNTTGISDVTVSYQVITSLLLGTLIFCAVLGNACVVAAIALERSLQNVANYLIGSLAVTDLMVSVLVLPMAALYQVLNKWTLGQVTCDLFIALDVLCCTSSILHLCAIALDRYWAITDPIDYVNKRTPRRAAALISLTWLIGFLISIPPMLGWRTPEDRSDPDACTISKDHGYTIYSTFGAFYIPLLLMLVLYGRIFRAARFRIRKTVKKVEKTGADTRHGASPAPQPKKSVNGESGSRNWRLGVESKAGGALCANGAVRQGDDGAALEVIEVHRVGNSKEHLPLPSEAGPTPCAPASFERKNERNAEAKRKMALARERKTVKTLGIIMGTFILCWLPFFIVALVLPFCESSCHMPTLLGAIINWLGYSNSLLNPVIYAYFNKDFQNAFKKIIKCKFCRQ
Summary of the method: as §1

[7] = molecular target: 5-hydroxytryptamine receptor 1D (Homo sapiens, UniProt P28221); assay: Inhibition of [3H]-8-OH-DPAT binding to human 5-hydroxytryptamine 1D receptor expressed in CHO cells; type: cell-based
[8] = molecular target: T4, 5-hydroxytryptamine receptor 1F (Homo sapiens, UniProt P30939); assay: Inhibition of [3H]8-OH-DPAT binding to human 5-hydroxytryptamine 1F receptor expressed in CHO cells; type: cell-based
T4 sequence (P30939 whole entry): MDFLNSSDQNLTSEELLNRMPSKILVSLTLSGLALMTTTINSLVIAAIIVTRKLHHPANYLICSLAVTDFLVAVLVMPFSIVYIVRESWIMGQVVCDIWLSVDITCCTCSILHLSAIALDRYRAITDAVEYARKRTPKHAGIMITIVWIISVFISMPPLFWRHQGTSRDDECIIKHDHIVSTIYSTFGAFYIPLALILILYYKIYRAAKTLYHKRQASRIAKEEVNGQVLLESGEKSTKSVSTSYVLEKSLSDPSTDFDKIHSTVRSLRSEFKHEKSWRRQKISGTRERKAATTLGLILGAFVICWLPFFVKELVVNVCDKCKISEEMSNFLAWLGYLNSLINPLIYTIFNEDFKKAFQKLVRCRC

[9] = molecular target: T1, 5-hydroxytryptamine receptor 6; assay: Inhibition of [3H]LSD binding to human 5-hydroxytryptamine 6 receptor expressed in HeLa cells; type: cell-based
Summary of the method: (§2)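 Competition binding against [3H]-LSD on cloned human 5-HT6 receptors stably expressed in HeLa cells. Ki determined in triplicate; single-point lines are % inhibition at 1000 nM.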

[10] = molecular target: T5, 5-hydroxytryptamine receptor 2A (Homo sapiens, UniProt P28223); assay: Inhibition of [125I]DOI binding to human 5-hydroxytryptamine 2A receptor expressed in CHO cells; type: cell-based
Summary of the method: as §1

[11] = molecular target: T1, 5-hydroxytryptamine receptor 6; assay: Effective agonist concentration in cAMP release assay in HeLa cells expressing human 5-hydroxytryptamine 6 receptor; type: functional, cell-based
Summary of the method: (§3)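 cAMP production read out across a range of ligand concentrations in HeLa cells stably transfected with the human 5-HT6 receptor, ligand given alone as agonist. EC50 and Emax each determined in triplicate.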

[12] = molecular target: T1, 5-hydroxytryptamine receptor 6; assay: Maximum percentage agonism of cAMP production in HeLa cells expressing human 5-hydroxytryptamine 6 receptor; type: functional, cell-based
Summary of the method: as §3

[13] = molecular target: T6, 5-hydroxytryptamine receptor 2C (Homo sapiens, UniProt P28335); assay: Inhibition of [3H]5-HT binding to human 5-hydroxytryptamine 2C receptor expressed in CHO cells; type: cell-based
T6 sequence (P28335 whole entry): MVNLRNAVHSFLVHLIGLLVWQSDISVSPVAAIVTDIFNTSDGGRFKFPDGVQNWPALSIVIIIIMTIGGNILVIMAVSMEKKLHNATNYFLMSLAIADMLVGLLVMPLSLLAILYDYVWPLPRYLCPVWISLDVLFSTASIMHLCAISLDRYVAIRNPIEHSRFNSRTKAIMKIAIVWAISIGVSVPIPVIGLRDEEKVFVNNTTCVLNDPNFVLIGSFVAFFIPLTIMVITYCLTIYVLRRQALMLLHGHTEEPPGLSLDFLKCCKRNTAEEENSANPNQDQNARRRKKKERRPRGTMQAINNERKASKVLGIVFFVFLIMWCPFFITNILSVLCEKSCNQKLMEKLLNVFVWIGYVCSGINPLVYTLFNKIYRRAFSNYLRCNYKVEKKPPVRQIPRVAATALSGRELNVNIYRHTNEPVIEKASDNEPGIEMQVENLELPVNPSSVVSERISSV
Summary of the method: as §1

[14] = molecular target: T5, 5-hydroxytryptamine receptor 2A; assay: Percentage inhibition of [125I]DOI binding to human 5-hydroxytryptamine 2A receptor expressed in CHO cells at 1000 nM; type: cell-based
[15] = molecular target: T1, 5-hydroxytryptamine receptor 6; assay: Percentage inhibition of [3H]LSD binding to human 5-hydroxytryptamine 6 receptor expressed in HeLa cells at 1000 nM; type: cell-based
Summary of the method: as §2

Sequence of D(2) dopamine receptor (P14416 whole entry): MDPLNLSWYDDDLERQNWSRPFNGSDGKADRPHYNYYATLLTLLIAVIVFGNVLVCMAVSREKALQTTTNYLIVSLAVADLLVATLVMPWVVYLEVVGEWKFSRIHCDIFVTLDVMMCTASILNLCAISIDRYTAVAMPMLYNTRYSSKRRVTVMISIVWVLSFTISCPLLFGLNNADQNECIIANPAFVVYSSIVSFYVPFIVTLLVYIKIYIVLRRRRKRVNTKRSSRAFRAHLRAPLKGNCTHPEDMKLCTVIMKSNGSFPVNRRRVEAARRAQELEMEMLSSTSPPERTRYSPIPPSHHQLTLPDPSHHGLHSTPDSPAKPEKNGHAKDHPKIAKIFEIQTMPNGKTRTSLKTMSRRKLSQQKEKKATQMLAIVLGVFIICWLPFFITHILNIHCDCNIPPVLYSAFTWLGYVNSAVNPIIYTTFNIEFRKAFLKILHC
T5 sequence (P28223 whole entry): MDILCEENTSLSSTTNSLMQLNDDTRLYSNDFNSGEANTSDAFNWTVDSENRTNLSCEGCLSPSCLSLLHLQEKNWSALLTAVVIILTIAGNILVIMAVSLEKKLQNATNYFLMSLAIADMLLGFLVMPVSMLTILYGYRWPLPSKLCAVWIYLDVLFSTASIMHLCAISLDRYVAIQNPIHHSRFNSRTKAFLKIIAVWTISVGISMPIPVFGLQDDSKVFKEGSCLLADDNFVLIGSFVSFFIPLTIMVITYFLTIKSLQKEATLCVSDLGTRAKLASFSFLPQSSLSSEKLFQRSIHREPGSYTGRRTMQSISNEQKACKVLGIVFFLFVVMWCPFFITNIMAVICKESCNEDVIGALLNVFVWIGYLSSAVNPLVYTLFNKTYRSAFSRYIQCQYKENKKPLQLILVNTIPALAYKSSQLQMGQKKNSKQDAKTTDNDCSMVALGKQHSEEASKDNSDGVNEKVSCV
Sequence of 5-hydroxytryptamine receptor 1D (P28221 whole entry): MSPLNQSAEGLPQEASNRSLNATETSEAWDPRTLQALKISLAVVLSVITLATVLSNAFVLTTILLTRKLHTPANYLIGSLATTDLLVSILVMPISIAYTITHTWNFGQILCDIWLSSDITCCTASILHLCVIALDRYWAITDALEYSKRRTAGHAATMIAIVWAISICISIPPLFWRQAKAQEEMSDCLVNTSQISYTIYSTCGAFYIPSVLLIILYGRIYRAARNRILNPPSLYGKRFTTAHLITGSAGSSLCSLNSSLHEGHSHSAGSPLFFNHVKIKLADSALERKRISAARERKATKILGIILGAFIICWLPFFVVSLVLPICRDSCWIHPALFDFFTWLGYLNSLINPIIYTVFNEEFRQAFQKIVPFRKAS
T1 sequence (P50406 whole entry): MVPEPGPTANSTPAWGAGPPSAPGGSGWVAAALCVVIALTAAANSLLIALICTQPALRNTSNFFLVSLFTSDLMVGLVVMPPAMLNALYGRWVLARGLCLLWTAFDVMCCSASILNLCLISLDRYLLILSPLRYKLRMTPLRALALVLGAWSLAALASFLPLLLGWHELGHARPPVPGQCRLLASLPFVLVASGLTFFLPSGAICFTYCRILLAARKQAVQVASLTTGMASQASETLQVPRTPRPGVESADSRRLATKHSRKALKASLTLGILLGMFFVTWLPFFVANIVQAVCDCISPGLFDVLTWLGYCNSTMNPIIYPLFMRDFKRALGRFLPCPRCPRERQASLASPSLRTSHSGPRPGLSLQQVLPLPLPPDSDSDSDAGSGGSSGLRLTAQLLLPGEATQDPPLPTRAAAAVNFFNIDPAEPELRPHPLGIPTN
Sequence of D(3) dopamine receptor (P35462 whole entry): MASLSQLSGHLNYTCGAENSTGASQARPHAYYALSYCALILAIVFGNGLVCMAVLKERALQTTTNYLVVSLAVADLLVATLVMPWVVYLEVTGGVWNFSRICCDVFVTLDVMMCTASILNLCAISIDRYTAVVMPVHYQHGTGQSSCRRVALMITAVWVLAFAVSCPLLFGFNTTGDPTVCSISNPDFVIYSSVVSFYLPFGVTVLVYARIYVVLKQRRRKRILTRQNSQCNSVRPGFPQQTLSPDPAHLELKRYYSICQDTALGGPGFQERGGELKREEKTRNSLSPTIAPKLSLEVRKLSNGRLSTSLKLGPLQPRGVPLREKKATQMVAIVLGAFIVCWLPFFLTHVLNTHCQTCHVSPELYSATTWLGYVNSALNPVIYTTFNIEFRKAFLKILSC
Sequence of 5-hydroxytryptamine receptor 7 (P34969 whole entry): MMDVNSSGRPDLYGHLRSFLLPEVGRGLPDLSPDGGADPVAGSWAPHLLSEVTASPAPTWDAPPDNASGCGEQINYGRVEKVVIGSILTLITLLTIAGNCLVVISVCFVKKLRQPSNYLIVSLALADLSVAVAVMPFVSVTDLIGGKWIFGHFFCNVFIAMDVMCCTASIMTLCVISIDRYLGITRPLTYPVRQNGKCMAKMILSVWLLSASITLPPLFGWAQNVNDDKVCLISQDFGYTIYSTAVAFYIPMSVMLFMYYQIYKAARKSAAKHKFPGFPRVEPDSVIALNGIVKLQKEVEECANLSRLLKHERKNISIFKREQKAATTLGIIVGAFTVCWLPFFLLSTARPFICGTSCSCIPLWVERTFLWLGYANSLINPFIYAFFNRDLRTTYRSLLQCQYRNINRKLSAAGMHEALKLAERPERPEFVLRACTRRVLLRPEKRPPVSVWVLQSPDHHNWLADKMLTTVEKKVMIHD

COc1ccc2c(c1)c(CCN(C)C)cn2S(=O)(=O)c1ccccc1
Affinity [1]: 16 nM

CN1CCC[C@@H]1Cc1c[nH]c2ccc(NS(=O)(=O)c3ccccc3Cl)cc12
Ki [2]: > 2000 nM | Ki [3]: > 1000 nM | Ki [4]: > 5000 nM | Ki [5]: 74 nM | Ki [6]: 170 nM | Ki [7]: 29.5 nM | Ki [8]: 16 nM | Ki [9]: 1 nM | Ki [10]: 367 nM | EC50 [11]: 1.1 nM | Emax [12]: 100% | Ki [13]: 289 nM

O=S(=O)(Cc1ccccc1I)Nc1ccc2[nH]cc(C[C@H]3CCCN3)c2c1
inhibition [14]: 42% | Emax [12]: 100%

O=S(=O)(Nc1ccc2[nH]cc(C[C@@H]3CCCN3)c2c1)c1ccc(F)cc1
inhibition [15]: 74%

CN1CCC[C@@H]1Cc1c[nH]c2ccc(NS(=O)(=O)c3cccc(Cl)c3)cc12
Ki [2]: > 2000 nM | Ki [3]: 930 nM | Ki [4]: > 5000 nM | Ki [5]: 24 nM | Ki [6]: 200 nM | Ki [7]: 4.7 nM | Ki [8]: 2.7 nM | Ki [9]: 0.4 nM | Ki [10]: 269 nM | EC50 [11]: 1.6 nM | Emax [12]: 100% | Ki [13]: 231 nM

O=S(=O)(Nc1ccc2[nH]cc(C[C@H]3CCCN3)c2c1)c1ccccc1Cl
Ki [2]: > 5000 nM | Ki [3]: > 5000 nM | Ki [4]: > 5000 nM | Ki [6]: 552 nM | Ki [7]: > 1000 nM | Ki [8]: 12.3 nM | Ki [9]: 3 nM | EC50 [11]: 1.3 nM | Emax [12]: 100% | Ki [13]: 566 nM

COc1ccc(S(=O)(=O)Nc2ccc3[nH]cc(C[C@@H]4CCCN4)c3c2)cc1
inhibition [15]: 64%
